# Assay results of several laboratories.
# Lines come from different studies, so protocols differ.
# Target: Serine/threonine-protein kinase 17A (STK17A, Homo sapiens, UniProt Q9UEE5)
SMILES,read-out,mode,method,concentration,quantity,result
Cc1ccc(NC(=O)c2ccc(CN3CCN(C)CC3)cc2)cc1Nc1nc(-c2cccnc2)cs1,cell-free assay,,,0.5 µM,remaining signal,104%
Cc1ccc(Nc2nccc(N(C)c3ccc4c(C)n(C)nc4c3)n2)cc1S(N)(=O)=O,cell-free assay,,,0.3 µM,inhibition,-6%
CC1CCCN1c1nccc(-c2cnn3ncccc23)n1 (stereo not shown),binding,,,1 µM,remaining binding,84%
N#CCCc1ccc2c(c1)-c1[nH]c3ccc([N+](=O)[O-])cc3c1CC(=O)N2,cell-free assay,,,0.5 µM,remaining signal,46.8%
Cc1cc(NC(=O)c2cccc3cc(-c4cccc5[nH]nc(N)c45)ccc23)ccc1F,enzyme activity,inhibitor,,0.1 µM,activity vs control,81%
Cc1nn(CC(F)(F)F)cc1Nc1ncc(C2CC2)c(NCCCNC(=O)C2CCC2)n1,enzyme activity,inhibitor,radiometric,1 µM,remaining activity,25%
COc1cc2ncnc(Nc3ccc(F)c(Cl)c3)c2cc1OCCCN1CCOCC1,cell-free assay,,,0.5 µM,remaining signal,96%
Cc1nn(CC(F)(F)F)cc1Nc1ncc(C2CC2)c(NCCc2c[nH]cn2)n1,enzyme activity,inhibitor,radiometric,1 µM,remaining activity,107%
O=C(Nc1ccc(Oc2ccc(F)cc2)cc1)N1CCc2ncccc2[C@H]1c1ccc(F)cc1,cell-free assay,,competition with immobilised ligand,1 µM,remaining binding,86%
Brc1cnc(Nc2cccc(CN3CCOCC3)c2)nc1NCCc1c[nH]cn1,enzyme activity,inhibitor,radiometric,1 µM,remaining activity,8%
C#Cc1cccc(Nc2ncnc3cc(OCCOC)c(OCCOC)cc23)c1,cell-free assay,,,0.5 µM,remaining signal,99.7%
C[C@@H](c1cccc(C#N)c1)n1cc(Cl)cc(C(N)=O)c1=N,cell-free assay,,competition with immobilised ligand,1 µM,remaining binding,89%
NS(=O)(=O)c1ccc(CNc2nc(Nc3cccc(NC(=O)N4CCCC4)c3)ncc2Br)cc1,enzyme activity,inhibitor,radiometric,1 µM,remaining activity,41%
C=CC(=O)Nc1cc(Nc2nccc(Nc3cc(Cl)c(F)cc3C(C)(C)O)n2)c(OC)cc1N1CC[C@@H](N(C)C)C1,enzyme activity,inhibitor,,1 µM,inhibition,1%
O=C(O)[C@H]1[C@H](Cn2nnc3ccccc3c2=O)CC[C@@H]1C(=O)c1ccc(OCCC2CCOCC2)cc1,cell-free assay,,competition with immobilised ligand,1 µM,remaining binding,97%
NS(=O)(=O)c1ccc(CNc2nc(Nc3cccc(CN4CCOCC4)c3)ncc2Br)cc1,enzyme activity,inhibitor,radiometric,1 µM,remaining activity,58%
CC(=O)C1=C(C)N(c2cccc(C(F)(F)F)c2)C(=O)N[C@@H]1c1ccc(C#N)nc1,cell-free assay,,competition with immobilised ligand,1 µM,remaining binding,93.7%
Cc1nn(CC(F)(F)F)cc1Nc1ncc(Br)c(NCCCNC(=O)C2CCC2)n1,enzyme activity,inhibitor,radiometric,1 µM,remaining activity,5%
CCCOc1ccc([C@H]2[C@H](C(=O)O)[C@@H](c3ccc4c(c3)OCO4)CN2CC(=O)Nc2c(CC)cccc2CC)cc1,cell-free assay,,competition with immobilised ligand,1 µM,remaining binding,92%
O=C(NCCCNc1nc(Nc2cccc(NC(=O)N3CCCC3)c2)ncc1I)c1cccs1,enzyme activity,inhibitor,radiometric,1 µM,remaining activity,2%
COc1ccc2cc(OCC3(C(=O)O)CN(C(=O)c4ccc(F)cc4)C3)ccc2c1,cell-free assay,,competition with immobilised ligand,1 µM,remaining binding,81%
CNC(=O)c1cc(Oc2ccc(NC(=O)Nc3ccc(Cl)c(C(F)(F)F)c3)cc2)ccn1,cell-free assay,,,10 µM,inhibition,31%
Clc1ccc(Nc2nnc(Cc3ccncc3)c3ccccc23)cc1,cell-free assay,,,0.5 µM,remaining signal,99.4%
O=C1CCc2cc(Nc3cc(OC4CCOCC4)c([N+](=O)[O-])cc3Cl)ccc2N1,cell-free assay,,competition with immobilised ligand,1 µM,remaining binding,95%
O=C(NCCCNc1ccnc(Nc2cccc(NC(=O)N3CCCC3)c2)n1)C1CCC1,enzyme activity,inhibitor,radiometric,1 µM,remaining activity,18%
